Data reported in ChEMBL document CHEMBL4052652, “Development of WNK signaling inhibitors as a new class of antihypertensive drugs” (Bioorg Med Chem, 2017).
Activity calls are given as the source filed them. No cut-off for these calls is given here.

What was measured:
[1] = target: STE20/SPS1-related proline-alanine-rich protein kinase (Rattus norvegicus, UniProt O88506); experiment: Inhibition of TAMRA-labelled WNK4 binding to recombinant rat C-terminal GST-fused SPAK (452 to 553 residues) expressed in Escherichia coli BL21 measured for 15 secs by FCS assay
Procedure, shortened: (§1)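 GST-fused rat SPAK CCT (residues 452–553) expressed in E. coli BL21 with IPTG induction for 16 h at 28°C, then glutathione-affinity purified. TAMRA-labelled WNK4 RFQV peptide (2.7 nM final) incubated with 0.5 µM GST–SPAK-CCT in PBS with 0.05% Tween 20 and 1% DMSO for 30 min at 25°C. An AFQV-mutant peptide served as negative control. Binding read by FCS with 15 s acquisition, five measurements per sample, and IC50 calculated from the data.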

HEK-293T [2] = experiment: Cytotoxicity against HEK293T cells after 40 hrs by CCK8 assay; assay type: cell-based; settings: Homo sapiens
[3] = target: STE20/SPS1-related proline-alanine-rich protein kinase (Rattus norvegicus) (UniProt O88506); experiment: Inhibition of TAMRA-labelled WNK4 binding to recombinant rat C-terminal GST-fused SPAK (452 to 553 residues) expressed in Escherichia coli BL21 at > 10^-5 M measured for 15 secs by FCS assay; procedure, shortened: as §1
Mus musculus [4] = experiment: In-vivo inhibition of WNK signaling pathway in ip dosed C57BL/6 mouse assessed as reduction in phosphorylated NCC level after 90 mins by immunoblotting analysis; assay type: functional, organism-based
Procedure, shortened: (§2)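 Male-unspecified C57BL/6 mice, 10 weeks old, given a single ip injection of 5, 10 or 20 mg/kg in 100 µL DMSO, with DMSO-alone controls. Kidneys taken 90 min later and homogenized in ice-cold 1% Triton X-100 buffer. Nuclear fraction removed, lysate denatured at 60°C for 20 min, and protein measured by Bradford. Total and phospho forms of SPAK, NCC (pSer71), NKCC1 (pThr206) and NKCC2 detected by quantitative immunoblotting.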

HEK-293T [5] = experiment: Cytotoxicity against HEK293T cells at 100 uM after 40 hrs by CCK8 assay; assay type: cell-based; settings: human
Mus musculus [6] = experiment: In-vivo inhibition of WNK signaling pathway in C57BL/6 mouse assessed as reduction in NKCC1 phosphorylation at 5 to 20 mg/kg, ip after 90 mins by immunoblotting analysis; assay type: functional, organism-based; procedure, shortened: as §2
Mus musculus [7] = experiment: In-vivo inhibition of WNK signaling pathway in C57BL/6 mouse assessed as reduction in NKCC2 phosphorylation at 5 to 20 mg/kg, ip after 90 mins by immunoblotting analysis; assay type: functional, organism-based; procedure, shortened: as §2

| SMILES | IC50 [1] [µM] | further results |
| --- | --- | --- |
| CCOc1ccc2nc3cc(NC(=O)c4ccc([N+](=O)[O-])cc4)ccc3c(N)c2c1 | 20.9 |  |
| CCOc1ccc2nc3cc(NC(=O)c4ccc(C#N)cc4)ccc3c(Oc3ccccc3)c2c1 |  | inhibition [3]: inactive |
| CCOc1ccc2nc3cc(NC(=O)c4ccc(Cl)cc4)ccc3c(N)c2c1 | 49 |  |
| CCOc1ccc2nc3cc(NC(=O)c4ccco4)ccc3c(N)c2c1 | 8.2 |  |
| CCOc1ccc2nc3cc(NC(=O)c4ccc5ccccc5c4)ccc3c(N)c2c1 | 7.6 |  |
| CCOc1ccc2nc3cc(NC(=O)c4ccc(C(=O)OC)cc4)ccc3c(N)c2c1 |  | inhibition [3]: inactive |
| CCOc1ccc2nc3cc(NC(=O)c4ccc(F)cc4)ccc3c(N)c2c1 | 36.9 |  |
| CCOc1ccc2nc3cc(NC(=O)c4ccc(C#N)cc4)ccc3cc2c1 |  | inhibition [3]: inactive |
| CCOc1ccc2nc3cc(NCc4ccccc4)ccc3c(N)c2c1 | 35.6 |  |
| CCOc1ccc2nc3cc(NC(=O)c4cccc([N+](=O)[O-])c4)ccc3c(N)c2c1 | 3.9 |  |
| CCOc1ccc2nc3cc(NC(C)=O)ccc3c(N)c2c1 |  | inhibition [3]: inactive |
| CCOc1ccc2nc3cc(NC(=O)c4ccc(C#N)cc4)ccc3c(N)c2c1 | 6.9 | inhibition (Mus musculus [4]): Dose-dependent effect; inhibition (Mus musculus [6]): Active; IC50 (HEK-293T [2]): 25 µM; inhibition (Mus musculus [7]): Active |

More lines, main results first:

| IC50 [1] [µM] | SMILES | further results |
| --- | --- | --- |
| 15.4 | CCOc1ccc2nc3cc(NCc4ccco4)ccc3c(N)c2c1 | IC50 (HEK-293T [2]): 4.2 µM |
| 2.6 | N#Cc1ccc(NC(=O)Nc2ccc3c(N)c4cc(O)ccc4nc3c2)cc1 |  |
| 53.5 | CCOc1ccc2nc3cc(NCc4cccs4)ccc3c(N)c2c1 |  |
| 21.1 | CCOc1ccc2nc3cc(NCc4ccc(OC)cc4OC)ccc3c(N)c2c1 |  |
| 2.6 | CCOc1ccc2nc3cc(NC(=O)c4cccc(C#N)c4)ccc3c(N)c2c1 |  |
| 28.2 | CCOc1ccc2nc3cc(NC(=O)c4ccccc4)ccc3c(N)c2c1 |  |
| 4.8 | COc1ccc2nc3cc(NC(=O)Nc4ccc(C#N)cc4)ccc3c(N)c2c1 | inhibition (Mus musculus [4]): Dose-dependent effect; Activity (HEK-293T [5]): Non-Toxic; inhibition (Mus musculus [6]): Active; inhibition (Mus musculus [7]): Active |
| > 100 | CCOc1ccc2nc3cc(NC(=O)c4cc(C(F)(F)F)cc(C(F)(F)F)c4)ccc3c(N)c2c1 |  |
